Reference: article PMC7612733 (Biochemistry, 2022)
Substitutions are numbered along the chain they refer to.

Columns and labels:
wt horcolin = biological target: T1, wt horcolin (Hordeum vulgare, UniProt Q5U9T2); test: 1H-15N HSQC-detected NMR titration with TITAN 2D lineshape modeling, wt horcolin; format: binding, Hordeum vulgare (barley)
T1 sequence (Q5U9T2 1-146): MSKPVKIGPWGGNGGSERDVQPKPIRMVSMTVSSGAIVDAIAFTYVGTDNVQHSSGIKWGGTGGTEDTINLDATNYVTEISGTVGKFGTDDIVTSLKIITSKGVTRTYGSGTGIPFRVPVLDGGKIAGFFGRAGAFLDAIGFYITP

D138A horcolin = biological target: T2, D138A horcolin (Hordeum vulgare, UniProt Q5U9T2, D138A); format: binding, Hordeum vulgare (barley)
T2 sequence (Q5U9T2 1-146 D138A): T1 sequence (Q5U9T2 1-146) with D138A
Outline: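 Uniformly 15N-labelled, C-terminally His-tagged D138A horcolin was expressed in E. coli BL21(DE3) in M9 medium and purified on Ni-NTA. Samples were in 25 mM Tris, 50 mM NaCl, 1 mM EDTA, 0.03% NaN3, 10% D2O, pH 7.4. 1H-15N HSQC spectra were recorded at 18 methyl-α-D-mannose concentrations from 0 to 167 mM. Lineshapes of 14 residues were globally fitted in TITAN; errors are SD of 100 bootstrap replicas.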

D39A horcolin = biological target: T3, D39A horcolin (Hordeum vulgare, UniProt Q5U9T2, D39A); format: binding, Hordeum vulgare (barley)
T3 sequence (Q5U9T2 1-146 D39A): T1 sequence (Q5U9T2 1-146) with D39A
Outline: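 15N-labelled D39A horcolin carried a C-terminal His tag, was expressed in E. coli BL21(DE3) in M9 medium and purified by Ni-NTA. NMR buffer was pH 7.4: 25 mM Tris, 50 mM NaCl, 1 mM EDTA, 0.03% NaN3, 10% D2O. HSQC spectra were taken over 21 methyl-α-D-mannose points from 0 to 914 mM. Sixteen residues were globally lineshape-fitted in TITAN; errors are SD of 100 bootstraps.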

crystal structure = biological target: the molecule itself; test: crystal structure
HIV gp120 = settings: read-out: equilibrium dissociation constant (Kd); cited from earlier work
HIV-1 = settings: cited from earlier work

Molecule: CO[C@H]1O[C@H](CO)[C@@H](O)[C@H](O)[C@@H]1O [mannose, methyl-α-D-mannose]
- koff1 (wt horcolin; CBS1, wt horcolin, sequential model): (2.4 ± 0.2) x 10^3 s^-1
- kon1 (wt horcolin; CBS1, wt horcolin, sequential model, from koff and Kd): (1.19 ± 0.08) x 10^5 M^-1s^-1
- koff2 (wt horcolin; CBS2, wt horcolin, sequential model): (2.5 ± 0.1) x 10^3 s^-1
- kon2 (wt horcolin; CBS2, wt horcolin, sequential model, from koff and Kd): (5.3 ± 0.2) x 10^5 M^-1s^-1
- Kd (wt horcolin; Kd1, CBS1, wt horcolin, two-binding-site non-cooperative (NC) model, cluster of four residues): 59 ± 2 mM
- Kd (wt horcolin; Kd1, CBS1, wt horcolin, two-site sequential binding model, 25 °C, pH 7.4): 19.9 ± 0.1 mM
- Kd (wt horcolin; Kd2, CBS2, wt horcolin, two-binding-site non-cooperative (NC) model, cluster of four residues): 7.7 ± 0.1 mM
- Kd (wt horcolin; Kd2, CBS2, wt horcolin, two-site sequential binding model, 25 °C, pH 7.4): 4.71 ± 0.02 mM
- binding free energy difference ΔΔG^0 between CBS2 and CBS1 (wt horcolin; wt horcolin): 0.85 kcal/mol
- fold higher affinity for CBS2 than CBS1 (wt horcolin; wt horcolin, sequential model): 4.2 fold
- Kd (D138A horcolin): 3.2 ± 0.3 mM
- fold increase of koff at CBS2, D138A versus wt (D138A horcolin): 2 fold
- fold increase of kon at CBS2, D138A versus wt (D138A horcolin): 3 fold
- koff2 (D138A horcolin; CBS2 only, D138A horcolin, two-state model): (5.0 ± 0.4) x 10^3 s^-1
- kon2 (D138A horcolin; CBS2 only, D138A horcolin, from koff and Kd): (1.6 ± 0.1) x 10^6 M^-1s^-1
- Kd (D39A horcolin): 55.6 ± 0.2 mM
- fold increase of koff at CBS1, D39A versus wt (D39A horcolin): 7 fold
- fold increase of kon at CBS1, D39A versus wt (D39A horcolin): 2.4 fold
- koff1 (D39A horcolin; CBS1 only, D39A horcolin, two-state model): (16.4 ± 0.7) x 10^3 s^-1
- kon1 (D39A horcolin; CBS1 only, D39A horcolin, from koff and Kd): (2.9 ± 0.1) x 10^5 M^-1s^-1
- ΔΔG^0 between the two single-site binding events (D39A horcolin; D138A (CBS2) versus D39A (CBS1) horcolin): 1.7 kcal/mol
- factor of difference in koff between single-binding-site mutants (D39A horcolin; D138A versus D39A horcolin): 3.3
- fold difference in kon between single-binding-site mutants (D39A horcolin; D138A versus D39A horcolin): 5.3 fold

B1: horcolin (natural protein, Hordeum vulgare (barley))
chain: T1 sequence (Q5U9T2 1-146)
- stoichiometry N (crystal structure): 2

B2: horcolin: dimeric mannose-specific jacalin-related lectin from Hordeum vulgare (barley), 146 amino acids per protomer (protein)
chain: T1 sequence (Q5U9T2 1-146)
- Kd (HIV gp120): 14.4 nM
- HIV-1 neutralization (HIV-1): has the ability to neutralize HIV-1
